Reference: ChEMBL document CHEMBL1126765, “Analogues of capsaicin with agonist activity as novel analgesic agents; structure-activity studies. 1. The aromatic "A-region"” (J Med Chem, 1993)

Key:
Rattus norvegicus = species on record: Rattus norvegicus; assay: In vitro effective concentration for [Ca2+] uptake and accumulation of [Ca2+] in neonatal rat cultured spinal sensory neurons; format: functional
Method in brief: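 Newborn rat DRG neurones dissociated with collagenase then 2.5 mg/mL trypsin at 37 °C, plated with 1 μg/mL NGF, 10^-4 M cytosine arabinoside for 48 h; used at 3-7 days. Cells washed in Ca-free HEPES BSS pH 7.4, then given compound plus 10 μCi/mL 45Ca2+ with 1% DMSO for 10 min at room temperature. SDS-extracted, scintillation counted. Sigmoidal fit; ≥6 replicates, ≥2 experiments; mean ± SEM.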

[1] = Acid dissociation constant was determined; format: ADME
Cavia porcellus = species on record: Cavia porcellus; assay: In vitro contraction in guinea pig ileum equivalent to 50% capsaicin response; format: functional
Method in brief: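 Male Dunkin-Hartley guinea pig ileum segments in Tyrode's solution at 37 °C, gassed 95% O2/5% CO2, isometric recording, 1 h equilibration under 0.5 g tension. […] doses given at 1 h intervals with frequent washes. Contraction amplitude expressed as % of maximal capsaicin response; EC50 = concentration giving 50% of that response; mean ± SEM from at least four tissues.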

Mus musculus = assay: In vivo analgesic activity, mouse tail flick latency in antinociceptive assay; format: functional
Method in brief: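 Female CD-1 mice, about 20 g, fasted overnight. Drug or vehicle given s.c. into the back of the neck, 10 per group. Tail flick latency to a focused light beam measured 1 h later at 3.5 cm from the tip, 30 s cutoff. % analgesia = (drug − vehicle latency)/(30 s − vehicle latency); ED50 = dose giving 50% analgesia. Mann-Whitney U or Dunnett's test.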

With CCCCCCCCC(=O)NCc1cc(=O)c(O)co1 the EC50 (Rattus norvegicus) was > 100 µM.
With CCCCCCCCC(=O)NCc1ccc2[nH]ccc2c1 the EC50 (Rattus norvegicus) was > 100 µM.
In the case of CCCCCCCCNC(=O)Cc1ccc(OC)c(C)c1, the EC50 (Rattus norvegicus) is reported as > 100 µM.
For CCCCCCCCC(=O)NCc1cc(OC)c(OC)c(OC)c1, the EC50 (Rattus norvegicus) was > 100 µM.
In the case of CCCCCCCCNC(=O)Cc1cc(OC)c(O)c(OC)c1, the EC50 (Rattus norvegicus) is reported as > 100 µM.
Work on CCCCCCCCC(=O)NCc1ccc(O)c(O)c1O yielded an EC50 (Rattus norvegicus) of 7.64 µM.
Compound CCCCCCCCC(=O)NCc1ccnc(OC)c1 has an EC50 (Rattus norvegicus) of 31.5 µM.
CCCCCCCCNC(=O)Cc1ccc(OC)c(O)c1 gave an EC50 (Rattus norvegicus) of 1.82 µM.
In the case of CCCCCCCCNC(=O)Cc1ccc2ncccc2c1, the EC50 (Rattus norvegicus) is reported as > 100 µM.
With CCCCCCCCC(=O)NCc1ccc(N)c(OC)c1 the EC50 (Rattus norvegicus) was > 10 µM.
With CCCCCCCCNC(=O)Cc1ccc2c(c1)OCO2 the EC50 (Rattus norvegicus) was > 100 µM.
For CCCCCCCCNC(=O)Cc1ccc(O)c(Cl)c1, the pKa [1] was 9, the EC50 (Cavia porcellus) was 0.68 µM and the ED50 (Mus musculus) was > 50 µmol/kg. It also gave an EC50 (Rattus norvegicus) of 0.26 µM.
With CCCCCCCCNC(=O)Cc1ccc(O)c([N+](=O)[O-])c1 the pKa [1] was 7.7, the EC50 (Cavia porcellus) was 2.78 µM and the ED50 (Mus musculus) was > 50 µmol/kg. For the same compound, the EC50 (Rattus norvegicus) was 1.04 µM.
CCCCCCCCC(=O)NCc1ccncc1 gave an EC50 (Rattus norvegicus) of 28 µM.
For CCCCCCCCC(=O)NCc1cc[n+]([O-])cc1, the EC50 (Rattus norvegicus) was > 100 µM.
Compound CCCCCCCCC(=O)NCc1ccc([N+](=O)[O-])c(OC)c1 has an EC50 (Rattus norvegicus) of 7.91 µM.
For CCCCCCCCNC(=O)Cc1ccc(O)c(OCC)c1, the pKa [1] was 10.4, the EC50 (Cavia porcellus) was 4.96 µM and the ED50 (Mus musculus) was > 50 µmol/kg. The EC50 (Rattus norvegicus) was 4.34 µM.
In the case of CCCCCCCCC(=O)NCc1ccc(C(=O)O)cc1, the EC50 (Rattus norvegicus) is reported as > 100 µM.
In the case of CCCCCCCCNC(=O)Cc1ccc(O)c2c1OCCO2, the EC50 (Rattus norvegicus) is reported as > 100 µM.
For CCCCCCCCC(=O)NCc1cc(O)cc(OC)c1, the EC50 (Rattus norvegicus) was > 100 µM.
In the case of CCCCCCCCC(=O)NCc1cccc(OC)c1, the EC50 (Rattus norvegicus) is reported as > 100 µM.
For CCCCCCCCC(=O)NCc1ccc(O)cc1OC, the EC50 (Rattus norvegicus) was > 100 µM.
With CCCCCCCCNC(=O)Cc1ccc(O)c(OC)c1 the pKa [1] was 9.9, the EC50 (Cavia porcellus) was 0.33 µM and the ED50 (Mus musculus) was 9.2 µmol/kg. It also gave an EC50 (Rattus norvegicus) of 0.3 µM.
With CCCCCCCCNC(=O)Cc1ccc(O)c(OC)c1OC the EC50 (Rattus norvegicus) was > 100 µM.
In the case of CCCCCCCCC(=O)NCc1ccc(S)c(OC)c1, the EC50 (Rattus norvegicus) is reported as > 100 µM.
With CCCCCCCCNC(=O)Cc1cccc(OC)c1 the EC50 (Rattus norvegicus) was > 100 µM.
For CCCCCCCCNC(=O)Cc1ccc(O)c(C)c1, the pKa [1] was 10.6 and the EC50 (Rattus norvegicus) was > 100 µM.
With CCCCCCCCC(=O)NCc1ccc(OC)cc1 the EC50 (Cavia porcellus) was 22.2 µM, the ED50 (Mus musculus) was > 50 µmol/kg and the EC50 (Rattus norvegicus) was > 100 µM.
For CCCCCCCCC(=O)NCc1ccccc1OC, the EC50 (Rattus norvegicus) was > 100 µM.
For CCCCCCCCC(=O)NCc1cccnc1, the EC50 (Rattus norvegicus) was > 100 µM.
In the case of CCCCCCCCC(=O)NCc1ccc(OC)c(OC)c1, the EC50 (Cavia porcellus) is reported as 1.15 µM, the ED50 (Mus musculus) is reported as > 50 µmol/kg and the EC50 (Rattus norvegicus) is reported as 6.41 µM.
With CCCCCCCCC(=O)NCc1cc(OC)c(O)cc1OC the EC50 (Rattus norvegicus) was > 100 µM.
Compound CCCCCCCCNC(=O)Cc1ccc(O)c(O)c1 has a pKa [1] of 9.2, an EC50 (Cavia porcellus) of 0.33 µM and an ED50 (Mus musculus) of 50 µmol/kg. It also gave an EC50 (Rattus norvegicus) of 0.41 µM.
For CCCCCCCCNC(=O)Cc1ccc(O)c(NC(C)=O)c1, the pKa [1] was 9.7 and the EC50 (Rattus norvegicus) was > 100 µM.
In the case of CCCCCCCCNC(=O)Cc1ccc(O)c(N)c1, the pKa [1] is reported as 10 and the EC50 (Rattus norvegicus) is reported as > 100 µM.
For CCCCCCCCNC(=O)Cc1ccc(O)cc1, the pKa [1] was 10.2, the EC50 (Cavia porcellus) was 2.75 µM and the ED50 (Mus musculus) was > 50 µmol/kg. The EC50 (Rattus norvegicus) was 6.5 µM.
For CCCCCCCCC(=O)NCc1ccc(O)c(O)c1, the EC50 (Cavia porcellus) was 0.22 µM, the ED50 (Mus musculus) was 20 µmol/kg and the EC50 (Rattus norvegicus) was 0.63 µM.
For CCCCCCCCC(=O)NCc1cccc(O)c1, the EC50 (Rattus norvegicus) was > 100 µM.
With CCCCCCCCC(=O)NCc1ccc2c(c1)OCO2 the EC50 (Rattus norvegicus) was > 100 µM.
In the case of COc1cc(CNC(=O)CCCC/C=C/C(C)C)ccc1O [CAPSAICIN], the EC50 (Cavia porcellus) is reported as 0.26 µM, the ED50 (Mus musculus) is reported as 15 µmol/kg and the EC50 (Rattus norvegicus) is reported as 0.3 µM.
For CCCCCCCCC(=O)NCc1ccccc1 [NONANOIC ACID BENZYLAMIDE], the EC50 (Rattus norvegicus) was > 100 µM.
CCCCCCCCC(=O)NCc1ccc(O)c(OC)c1 [NONIVAMIDE] gave an EC50 (Cavia porcellus) of 0.4 µM, an ED50 (Mus musculus) of 5 µmol/kg and an EC50 (Rattus norvegicus) of 0.55 µM.
